Laboratory results taken from ChEMBL document CHEMBL2429759, “Anti-tumor activity evaluation of novel chrysin-organogermanium(IV) complex in MCF-7 cells” (Bioorg Med Chem Lett, 2013).
Calls of active or inactive are those of the source. The rule behind the calls is not given here.

Tests used:
[1] = system: MCF7; test: Induction of apoptosis in human MCF7 cells assessed as disruption of mitochondrial membrane potential measured as mean fluorescence intensity at 20 ug/ml by rhodamine 123 staining-based flow cytometry (reference value: 3094 no unit); assay type: functional, cell-based
[2] = system: MCF7; test: Induction of apoptosis in human MCF7 cells assessed as disruption of mitochondrial membrane potential measured as mean fluorescence intensity at 10 ug/ml by rhodamine 123 staining-based flow cytometry (reference value: 3094 no unit); assay type: functional, cell-based
[3] = system: MCF7; test: Disruption of cell morphology in human MCF7 cells assessed as decrease in tip-cell adhesion force at 10 ug/ml by atomic force microscopy relative to control; assay type: functional, cell-based
Outline: (§1)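 AFM high-resolution topography and force measurements on control MCF-7 cells and cells treated with 10 μg/mL complex, assessing surface ultrastructure, rigidity and tip-cell adhesion force.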

[4] = system: MCF7; test: Induction of apoptosis in human MCF7 cells assessed as gatheration of condensed chromatin at periphery of nuclear membrane at 10 ug/ml by DAPI staining-based immunofluorescence analysis relative to control; assay type: functional, cell-based
Outline: (§2)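 Nuclear morphology of control and 10 μg/mL-treated MCF-7 cells visualised by DAPI staining under fluorescence microscopy.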

[5] = system: MCF7; test: Induction of apoptosis in human MCF7 cells assessed as segmentation of nuclei at 10 ug/ml by DAPI staining-based immunofluorescence analysis relative to control; assay type: functional, cell-based; outline: as §2
[6] = system: MCF7; test: Disruption of cell integrity in human MCF7 cells at 10 ug/ml by immunofluorescence analysis; assay type: functional, cell-based
Outline: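 MCF-7 cells treated with complex at various concentrations; α-tubulin stained with Tubulin-Tracker red and fibre network imaged by immunofluorescence microscopy.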

[7] = system: MCF7; test: Disruption of microfilament organization in human MCF7 cells at 10 ug/ml by immunofluorescence analysis; assay type: functional, cell-based
[8] = system: MCF7; test: Induction of apoptosis in human MCF7 cells assessed as caspase 9 activation at 20 ug/ml by fluorometric analysis (reference value: 100%); assay type: functional, cell-based
Outline: (§3)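 Caspase-3, -8 and -9 activities read fluorometrically in whole-cell extracts of treated MCF-7; mean ± standard deviation of three independent experiments.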

[9] = system: MCF7; test: Induction of apoptosis in human MCF7 cells assessed as caspase 8 activation at 20 ug/ml by fluorometric analysis (reference value: 100%); assay type: functional, cell-based; outline: as §3
[10] = system: MCF7; test: Induction of apoptosis in human MCF7 cells assessed as disruption of mitochondrial membrane potential measured as mean fluorescence intensity at 5 ug/ml by rhodamine 123 staining-based flow cytometry (reference value: 3094 no unit); assay type: functional, cell-based
[11] = system: MCF7; test: Induction of apoptosis in human MCF7 cells assessed as caspase 3 activation at 20 ug/ml by fluorometric analysis (reference value: 100%); assay type: functional, cell-based; outline: as §3
[12] = system: MCF7; test: Induction of apoptosis in human MCF7 cells assessed as intracellular ROS production measured as mean fluorescence intensity at 2.5 ug/ml using DCFH-DA staining-based flow cytometry (reference value: 101.50 no unit); assay type: functional, cell-based
[13] = system: MCF7; test: Antimigratory activity against human MCF7 cells at 2.5 to 20 ug/ml after 24 hrs by wound-healing assay; assay type: functional, cell-based
Outline: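 Scratch wound-healing: monolayers wounded with a p200 pipette tip, kept with or without complex; images taken at 0 and 24 h; reference lines drawn equidistant.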

[14] = system: MCF7; test: Induction of apoptosis in human MCF7 cells assessed as intracellular ROS production measured as mean fluorescence intensity at 5 ug/ml using DCFH-DA staining-based flow cytometry (reference value: 101.50 no unit); assay type: functional, cell-based
[15] = system: MCF7; test: Induction of apoptosis in human MCF7 cells assessed as intracellular ROS production measured as mean fluorescence intensity at 10 ug/ml using DCFH-DA staining-based flow cytometry (reference value: 101.50 no unit); assay type: functional, cell-based
[16] = system: MCF7; test: Cell cycle arrest in human MCF7 cells assessed as accumulation at G2/M phase at 20 ug/ml after 24 hrs by propidium iodide staining-based flow cytometry (reference value: 7.43 +/- 0.98%); assay type: functional
[17] = system: MCF7; test: Cell cycle arrest in human MCF7 cells assessed as accumulation at G2/M phase at 10 ug/ml after 24 hrs by propidium iodide staining-based flow cytometry (reference value: 7.43 +/- 0.98%); assay type: functional
[18] = system: MCF7; test: Cell cycle arrest in human MCF7 cells assessed as accumulation at G2/M phase at 5 ug/ml after 24 hrs by propidium iodide staining-based flow cytometry (reference value: 7.43 +/- 0.98%); assay type: functional
[19] = system: MCF7; test: Cell cycle arrest in human MCF7 cells assessed as accumulation at G2/M phase at 2.5 ug/ml after 24 hrs by propidium iodide staining-based flow cytometry (reference value: 7.43 +/- 0.98%); assay type: functional
[20] = system: MCF7; test: Induction of apoptosis in human MCF7 cells assessed as necrotic cells at 20 ug/ml after 24 hrs by annexin-V FITC/propidium iodide staining-based flow cytometry (reference value: 0.3%); assay type: functional, cell-based
Outline: (§4)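 Apoptosis in MCF-7 after 24 h exposure to 5, 10 or 20 μg/mL complex; annexin-V-FITC/PI staining with flow cytometry. Quadrants: Q3 live, Q4 apoptotic, Q2 necrotic or late apoptotic.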

[21] = system: MCF7; test: Induction of apoptosis in human MCF7 cells assessed as late apoptotic cells at 20 ug/ml after 24 hrs by annexin-V FITC/propidium iodide staining-based flow cytometry (reference value: 1.0%); assay type: functional, cell-based; outline: as §4
[22] = system: MCF7; test: Induction of apoptosis in human MCF7 cells assessed as early apoptotic cells at 20 ug/ml after 24 hrs by annexin-V FITC/propidium iodide staining-based flow cytometry (reference value: 0.5%); assay type: functional, cell-based; outline: as §4
[23] = system: MCF7; test: Induction of apoptosis in human MCF7 cells assessed as viable cells at 20 ug/ml after 24 hrs by annexin-V FITC/propidium iodide staining-based flow cytometry (reference value: 98.1%); assay type: functional, cell-based; outline: as §4
[24] = system: MCF7; test: Induction of apoptosis in human MCF7 cells assessed as necrotic cells at 10 ug/ml after 24 hrs by annexin-V FITC/propidium iodide staining-based flow cytometry (reference value: 0.3%); assay type: functional, cell-based; outline: as §4
[25] = system: MCF7; test: Induction of apoptosis in human MCF7 cells assessed as late apoptotic cells at 10 ug/ml after 24 hrs by annexin-V FITC/propidium iodide staining-based flow cytometry (reference value: 1.0%); assay type: functional, cell-based; outline: as §4
[26] = system: MCF7; test: Induction of apoptosis in human MCF7 cells assessed as early apoptotic cells at 10 ug/ml after 24 hrs by annexin-V FITC/propidium iodide staining-based flow cytometry (reference value: 0.5%); assay type: functional, cell-based; outline: as §4
[27] = system: MCF7; test: Induction of apoptosis in human MCF7 cells assessed as viable cells at 10 ug/ml after 24 hrs by annexin-V FITC/propidium iodide staining-based flow cytometry (reference value: 98.1%); assay type: functional, cell-based; outline: as §4
[28] = system: MCF7; test: Induction of apoptosis in human MCF7 cells assessed as necrotic cells at 5 ug/ml after 24 hrs by annexin-V FITC/propidium iodide staining-based flow cytometry (reference value: 0.3%); assay type: functional, cell-based; outline: as §4
[29] = system: MCF7; test: Induction of apoptosis in human MCF7 cells assessed as late apoptotic cells at 5 ug/ml after 24 hrs by annexin-V FITC/propidium iodide staining-based flow cytometry (reference value: 1.0%); assay type: functional, cell-based; outline: as §4
[30] = system: MCF7; test: Induction of apoptosis in human MCF7 cells assessed as early apoptotic cells at 5 ug/ml after 24 hrs by annexin-V FITC/propidium iodide staining-based flow cytometry (reference value: 0.5%); assay type: functional, cell-based; outline: as §4
[31] = system: MCF7; test: Induction of apoptosis in human MCF7 cells assessed as viable cells at 5 ug/ml after 24 hrs by annexin-V FITC/propidium iodide staining-based flow cytometry (reference value: 98.1%); assay type: functional, cell-based; outline: as §4
[32] = system: MCF7; test: Growth inhibition of human MCF7 cells at 20 ug/ml by MTT assay; assay type: functional
[33] = system: MCF7; test: Growth inhibition of human MCF7 cells at 30 ug/ml by MTT assay; assay type: functional
[34] = system: MCF7; test: Growth inhibition of human MCF7 cells at 10 ug/ml by MTT assay; assay type: functional
[35] = system: COLO 205; test: Growth inhibition of human COLO205 cells at 30 ug/ml by MTT assay; assay type: functional
[36] = system: MCF7; test: Growth inhibition of human MCF7 cells at 5 ug/ml by MTT assay; assay type: functional
[37] = system: COLO 205; test: Growth inhibition of human COLO205 cells at 10 ug/ml by MTT assay; assay type: functional
[38] = system: COLO 205; test: Growth inhibition of human COLO205 cells at 20 ug/ml by MTT assay; assay type: functional
[39] = system: COLO 205; test: Growth inhibition of human COLO205 cells at 5 ug/ml by MTT assay; assay type: functional
[40] = system: HepG2; test: Growth inhibition of human HepG2 cells at 20 ug/ml by MTT assay; assay type: functional
[41] = system: HepG2; test: Growth inhibition of human HepG2 cells at 30 ug/ml by MTT assay; assay type: functional
[42] = system: HepG2; test: Growth inhibition of human HepG2 cells at 5 ug/ml by MTT assay; assay type: functional
[43] = system: HepG2; test: Growth inhibition of human HepG2 cells at 10 ug/ml by MTT assay; assay type: functional
[44] = system: MCF7; test: Growth inhibition of human MCF7 cells by MTT assay; assay type: functional, cell-based
[45] = system: COLO 205; test: Growth inhibition of human COLO205 cells by MTT assay; assay type: functional, cell-based
[46] = system: HepG2; test: Growth inhibition of human HepG2 cells by MTT assay; assay type: functional, cell-based
[47] = system: MCF7; test: Disruption of cell morphology in human MCF7 cells assessed as deformed shrunk cell tails at 10 ug/ml by atomic force microscopy relative to control; assay type: functional, cell-based; outline: as §1

In the case of “5-hydroxy-2-phenyl-7-(triphenylgermyloxy)-4H-chromen-4-one ethanol”, the Flu intensity [1] is reported as 1480, the Flu intensity [2] is reported as 1370 and the Activity [3] is reported as “Active”. For the same substance, the Activity [4] was “Active”, the Activity [5] was “Active” and the Activity [6] was “Active”. The Activity [7] was “Active”, the Activity [8] was 286% and the Activity [9] was 181%. It also gave a Flu intensity [10] of 1980, an Activity [11] of 214% and a Flu intensity [12] of 87.1. For the same substance, the Activity [13] was “Active”, the Flu intensity [14] was 107 and the Flu intensity [15] was 126. The Activity [16] was 30.9%, the Activity [17] was 24.5% and the Activity [18] was 15.8%. It also gave an Activity [19] of 8.73%, an Activity [20] of 0.6% and an Activity [21] of 5.4%. For the same substance, the Activity [22] was 19.5%, the Activity [23] was 74.5% and the Activity [24] was 0.7%. For the same substance, the Activity [25] was 6.2%, the Activity [26] was 5.1% and the Activity [27] was 88.1%. The Activity [28] was 0.5%, the Activity [29] was 3.2% and the Activity [30] was 1.5%. The Activity [31] was 94.9%, the growth inhibition (GI) [32] was 31.3% and the growth inhibition (GI) [33] was 42.1%. For the same substance, the growth inhibition (GI) [34] was 19.2%, the growth inhibition (GI) [35] was 31.6% and the growth inhibition (GI) [36] was 7.01%. It also gave a growth inhibition (GI) [37] of 12.1%, a growth inhibition (GI) [38] of 20.3% and a growth inhibition (GI) [39] of 5.85%. The growth inhibition (GI) [40] was 31.1%, the growth inhibition (GI) [41] was 36.7% and the growth inhibition (GI) [42] was 7.95%. The growth inhibition (GI) [43] was 20.3%, the “growth inhibition (GI)” value [44] was “Dose-dependent effect” and the “growth inhibition (GI)” value [45] was “Dose-dependent effect”. For the same substance, the “growth inhibition (GI)” value [46] was “Dose-dependent effect” and the Activity [47] was “Active”.
